This is a sample that favours compounds with a hit; in the whole collection about 9.8% have one here.
PMI act satM6P – increases human PMI activity with near-saturating mannose 6-phosphate. activation factor at 20 µM. AID 1216. actives 0.34% (n = 190,000). P34949. coupled PMI enzyme assay, resazurin fluorescence, 20 min; stronger effect = higher value; 1 = untreated enzyme, 0 = substrate-free blank;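 active = activation factor of 2 or more at 20 µM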
Target sequence (P34949 whole entry, looked up): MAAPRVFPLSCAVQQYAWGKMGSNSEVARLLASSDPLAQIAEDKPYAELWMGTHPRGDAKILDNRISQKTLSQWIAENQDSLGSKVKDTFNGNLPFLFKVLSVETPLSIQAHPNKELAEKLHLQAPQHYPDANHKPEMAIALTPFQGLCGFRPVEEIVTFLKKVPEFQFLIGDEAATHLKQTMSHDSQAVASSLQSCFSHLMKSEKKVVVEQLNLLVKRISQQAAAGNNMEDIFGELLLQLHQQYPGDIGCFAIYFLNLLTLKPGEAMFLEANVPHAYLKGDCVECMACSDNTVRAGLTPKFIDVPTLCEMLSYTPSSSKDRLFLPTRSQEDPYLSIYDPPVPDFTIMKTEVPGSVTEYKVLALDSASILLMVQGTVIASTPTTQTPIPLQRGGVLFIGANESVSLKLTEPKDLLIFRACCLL
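test system = human PMI in coupled enzyme assay | medium = HEPES-buffered pH 7.4 with magnesium and detergent | also added = 1.0 mM mannose-6-phosphate substrate with 0.22 mM NADP+ | compound = 20 µM single dose | times = 20 min incubation at room temperature | measured by = resorufin fluorescence (Ex 544/Em 590 nm) from resazurin via diaphorase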
WT yeast gro inh – growth inhibition of WT yeast, mitochondrial fusion screen. mitochondrial fusion phenotypic screen, WT strain. AID 1362. inhibition, % at 10 µM. actives 2.1% (n = 190,000); in the data active = inhibition above about 58%; tested in S. cerevisiae
L major viab – reduces viability of Leishmania major promastigotes. AID 1063. inhibition, % at 10 µM. actives 9% (n = 200,000). resazurin fluorescence viability; in the data active = inhibition above about 50%;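 also: promastigotes grown with compound for 44 hours at 28 °C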
PMI activator – increases human mannose-6-phosphate isomerase activity | purified human PMI, coupled resazurin fluorescence, 20 min; stronger effect = higher value; 1 = vehicle control, 0 substrate-free wells | actives 0.005% (n = 190,000) | AID 1214 | activation factor at 20 µM;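 active = activation factor of 2 or more at 20 µM, relative to plate controls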
Rad51 HR inh – Rad51 (human) homologous recombination inhibition; Q06609; inhibition, % at 10 µM; actives 0.085% (n = 200,000); hRad51 DNA strand exchange, fluorescence dequenching;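 active = inhibition above 40% at the single screening dose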
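Assay system: Human Rad51 nucleoprotein filaments preassembled on unlabelled ssDNA | Reagent: Donor/quencher-labelled 47-bp dsDNA substrate | Doses: One concentration, 10 µM final | Times: 37 °C 15-min filament assembly, 30-min compound preincubation, 15-min exchange | Technique: Fluorescein emission 520 nm, excitation 485 nm | Benchmarks: Plate control and blank wells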
m-calpain inh – calpain II (pig) inhibition; purified calpain II, fluorogenic peptide substrate, 30 min; inhibition, % at 16 µM; actives 0.37% (n = 220,000); AID 1236;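 active = inhibition above about 50%, limit read from the data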
A number is an active result; – = inactive; · = no result given.

SMILES	PMI act satM6P	WT yeast gro inh	L major viab	PMI activator	Rad51 HR inh	m-calpain inh
O=C(c1ccc(SCc2ccco2)c([N+](=O)[O-])c1)N1CCOCC1	–	–	–	–	–	–
O=C1NC(=O)/C(=C/c2ccccn2)S1	·	·	·	·	·	–
CS(=O)(=O)N1CCN(C2Cc3ccccc3C2)CC1	–	–	–	–	–	–
CCOC(=O)C(C)/C(C)=N\Nc1ccc([N+](=O)[O-])cc1[N+](=O)[O-] (stereo not drawn)	–	–	–	–	–	51.7
Cn1cc(CN2CCN(CCO)CC2)c(-c2ccc(Oc3ccccc3)cc2)n1	–	–	51	–	–	–
Cc1ccc(C(=O)N2c3ccccc3N(Cc3ccccc3)C(=O)C2(C)C)cc1	–	84.8	–	–	–	–
CCOc1ccc(NC(=O)CC2SC(=O)N(c3ccccc3)C2=O)cc1 (stereo not drawn)	–	–	–	–	–	–
O=S(=O)(c1ccc(OCC(O)CN2CCC(Cc3ccccc3)CC2)cc1)N1CCOCC1 (stereo not drawn)	–	–	100	–	–	–
N=c1n(CCN2CCCCC2)c2ccccc2n1CC(=O)c1ccc(Cl)c(Cl)c1	·	·	·	·	–	–
c1cc(CNc2ccc3c(c2)OCO3)ccn1	–	–	–	–	–	–
Nc1nc(SCC(=O)Nc2cccc(Oc3ccccc3)c2)n[nH]1	–	–	56.4	–	–	–
Cc1nc2cc(NCc3nc4ccccc4n3Cc3ccccc3)ccc2n1C	–	–	–	–	·	–
Cc1cccc(NCc2nc3ccccc3n2Cc2ccccc2)c1	–	75	–	–	–	–
CCOP(=O)(O)c1cccc(OCCOCCOc2cccc(P(=O)(O)OCC)c2)c1	–	–	–	–	–	–
COc1cc(OC)c(-c2nn3c(-c4ccco4)nnc3s2)cc1OC	–	–	82	–	–	–
N=c1c2c(-c3ccccc3)c(-c3ccccc3)n(Cc3ccco3)c2ncn1CCCn1ccnc1	–	–	100.2	–	·	–
O=C(O)c1ccc(-c2ccc(/C=C3\NC(=O)N(Cc4ccc(Cl)cc4)C3=O)o2)cc1Cl	–	–	–	–	–	–
CCCC(=O)Nc1ccc(Cl)c(NC(=S)NC(=O)c2cc3ccccc3o2)c1	–	–	–	–	·	52
COc1ccccc1-n1nnnc1SCc1ccccc1	–	–	–	–	–	–
CCN(CC)S(=O)(=O)c1cccc(NC(=O)/C=C/c2ccc([N+](=O)[O-])cc2)c1	–	–	–	–	–	–
CCOc1ccccc1CNC(=O)c1cc2oc3ccccc3c2n1CC	–	–	97	–	–	–
Cc1cc(C)nc(N/N=C/c2ccccc2Cl)n1	·	·	·	·	·	–
COc1cc(C2SCC(=O)N2c2nnc(C34CC5CC(CC(C5)C3)C4)s2)cc(OC)c1OC (stereo not drawn)	–	–	–	–	–	–
CCOC(=O)c1cc([N+](=O)[O-])c([N+](=O)[O-])cc1NC(C)=O	–	76.3	70.6	–	–	–
C=CCc1cccc(/C=N/NC(=O)c2ccccc2OC)c1O	–	–	98	–	–	–
SMILES	PMI act satM6P	WT yeast gro inh	L major viab	PMI activator	Rad51 HR inh	m-calpain inh
Cc1c(C(=O)c2ccc(Cl)c(Cl)c2)cnc2cc3c(cc12)OCO3	–	61.2	–	–	–	–
COc1ccc(S(=O)(=O)Nc2cc(Sc3ncn[nH]3)c(O)c3ccccc23)cc1	–	94	100	–	·	–
Cc1ccc2oc(C(=O)NCc3ccc4c(c3)OCO4)c(C)c2c1	–	–	–	–	–	–
O=C(c1ccc(NC(=S)NCc2ccco2)cc1)N1CCOCC1	–	–	–	–	–	–
CCOC(=O)N1CCN(C(=O)c2cn(C)c3ccc(S(=O)(=O)N4CCC(C)CC4)cc3c2=O)CC1	–	–	–	–	–	–
O=C(NCc1ccc(Cl)cc1)c1cnccn1	–	–	–	–	–	–
S=C(NCCc1ccccc1)NCCc1ccccc1	–	62	–	–	–	–
CCOC(=O)c1c(-c2ccc(C)o2)csc1NC(=O)CN1CCCCC1	–	83	–	–	–	–

From PubChem BioAssay
